# Hits are enriched below; roughly 2.3% of the tested compounds scored in any of these assays.
# TPT1 inhibitor – C. albicans TPT1 enzyme inhibition; 0.81% of 300,000 active; inhibition, % at 5 µM; AID 1962; recombinant caTPT1, FP RNA substrate dephosphorylation;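 active means inhibition above the mean of all tested compounds plus 3 SD, set per screening campaign, cut at about 24% in these data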;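 further: plate controls were DMSO alone for no effect and ferristatin control at 100 nM for full effect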
# Rpn11 block – Rpn11 (human) deubiquitinase inhibition; O00487; inhibition, % at 20 µM; 0.59% of 360,000 active; AID 588493; human 26S proteasome, Ub4-pepOG fluorescence polarization; 20S core pre-blocked with epoxomicin;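 active means inhibition at 20 µM, scaled to each plate's controls, above about 33%, limit read from the data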
# Myeloid diff 2 – myeloid differentiation induction. calls only at 10 µM. AID 624256. 1% of 360,000 active. ER-HoxA9 myeloid progenitors, lysozyme-GFP differentiation, flow cytometry;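 active means normalized GFP-positive differentiation at or above the plate's own cutoff, the solvent-only control mean plus 3 SD; inconclusive means no clear call, values can overlap the other calls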;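 further: cells exposed to compound for four days before flow analysis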
# CSN deneddyl inh – CSN deneddylation inhibition; Purified CSN, SCF-Nedd8-OG deneddylation, fluorescence polarization; inhibition, % at 12.5 µM; 0.38% of 360,000 active;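 active means pattern-corrected inhibition above about 35%, with an unprinted fluorescence ratio check between 0.5 and 1.5, limit read from the data, passing the limit was not always enough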;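 further: 0% = enzyme with substrate and 100% = substrate without enzyme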
#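 assay system = purified human Csn5 enzyme expressed in HEK293T cells | amount = 0.24 nM enzyme | buffer or medium = Tris/NaCl/DTT buffer, pH 7.5 | reagent = 10 nM SCFSkp2-Nedd8OG | compound = one concentration, 12.5 µM, 0.25% DMSO | times = 90 min reaction at room temperature | signal = FP | read-out basis = % inhibition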
# HNF4A DNA FP – change in binding of human HNF4 alpha to DNA; P41235; HNF4a-FITC DNA binding, fluorescence polarization, 1 h; activity change, % at 10 µM; 0.3% of 360,000 active; in the data active means activity change above about 30%, passing the limit was not always enough
# caTPT1 confirm – TPT1 (C. albicans) inhibition, confirmation | shares compounds with TPT1 inhibitor | recombinant caTPT1, fluorescence polarization, RNase T1 coupled | inhibition, % at 5 µM | 74% of 2,400 active | AID 2149;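 active means inhibition above the primary screen limit, the mean inhibition of all tested compounds plus 3 SD, cut at about 25% in these data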
# RNase T1 inh – RNase T1 inhibition in TPT1 counter-screen. inhibition, % at 5 µM. shares compounds with TPT1 inhibitor. AID 2153. RNase T1 cleavage, fluorescence polarization, 1536-well. 83% of 2,400 active;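 active means inhibition above the solvent-only control well mean plus 3 SD, limit set per screening run, cut at about 23% in these data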;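 further: plate controls were DMSO wells with enzyme for no effect and wells without RNase T1 for full effect; inhibitors block cleavage so intact labeled substrate keeps polarization high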
# Rpn11 inh conf – confirmation of human proteasome Rpn11 inhibitors; shares compounds with Rpn11 block; inhibition, % at 20 µM; purified human 26S proteasome, Ub4-pepOG fluorescence polarization; proteasome pretreated with epoxomicin; AID 602318; 29% of 1,900 active
# MMP-2 inh – MMP-2 (human) inhibition counter-screen; inhibition, % at 20 µM; shares compounds with Rpn11 block; recombinant MMP-2, FRET peptide cleavage fluorescence; 4% of 1,900 active;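 further: human MMP-2 activated beforehand with APMA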
# Target sequence (P08253 whole entry, looked up): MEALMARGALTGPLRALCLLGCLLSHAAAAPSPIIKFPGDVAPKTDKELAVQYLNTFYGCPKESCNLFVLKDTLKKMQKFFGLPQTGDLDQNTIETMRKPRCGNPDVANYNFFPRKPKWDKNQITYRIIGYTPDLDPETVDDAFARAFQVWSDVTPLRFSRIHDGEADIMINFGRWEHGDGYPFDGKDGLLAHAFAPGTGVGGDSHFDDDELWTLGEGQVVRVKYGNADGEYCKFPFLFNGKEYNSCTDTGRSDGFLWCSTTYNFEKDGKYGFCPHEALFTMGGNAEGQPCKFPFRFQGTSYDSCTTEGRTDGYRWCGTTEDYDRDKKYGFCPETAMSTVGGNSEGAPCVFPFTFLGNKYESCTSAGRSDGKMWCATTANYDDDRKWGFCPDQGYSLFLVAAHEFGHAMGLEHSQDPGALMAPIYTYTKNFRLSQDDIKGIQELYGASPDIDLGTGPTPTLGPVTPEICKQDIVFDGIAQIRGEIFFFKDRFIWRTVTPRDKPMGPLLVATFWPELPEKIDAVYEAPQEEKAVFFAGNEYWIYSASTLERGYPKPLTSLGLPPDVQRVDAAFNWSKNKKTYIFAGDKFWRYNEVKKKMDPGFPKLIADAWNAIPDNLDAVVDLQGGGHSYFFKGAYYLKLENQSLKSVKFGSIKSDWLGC
# Thrombin inh – blocks bovine thrombin, flagging nonselective RPN11 hits | shares compounds with Rpn11 block | bovine thrombin cleavage of Ub4-pepOG, fluorescence polarization | inhibition, % at 20 µM | 13% of 1,900 active | AID 602333;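 active means mean inhibition at least 40% at 20 µM, or signal 3 deviations below plate average, so some actives read negative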;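 further: plate controls were thrombin with DMSO for no effect and buffer wells lacking thrombin for full effect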
# Starred values were filed as active, the others as inactive; i = inactive; ? = inconclusive; nt = no result given. Unless noted, no stated cut-off is given here; in the data, active means inhibition above about 40%; inactive means the rest.
SMILES,TPT1 inhibitor,Rpn11 block,Myeloid diff 2,CSN deneddyl inh,HNF4A DNA FP,caTPT1 confirm,RNase T1 inh,Rpn11 inh conf,MMP-2 inh,Thrombin inh
O=C(Nc1ccc(S(=O)(=O)Nc2nccs2)cc1)c1nn(-c2ccccc2)ccc1=O,9,19,i,10,-21,nt,nt,nt,nt,nt
COc1ccc2c(C)cc(SCC#N)nc2c1,41*,41*,i,13,12,40*,49*,37,-64,19
Nc1ccc(/C=C/C(=O)c2ccco2)cc1,73*,90*,i,17,13,81*,92*,77*,-31,67*
Nc1c(C(=O)NCCN2CCOCC2)c2nc3ccccc3nc2n1CCc1ccccc1F,6,11,i,0,4,nt,nt,nt,nt,nt
O=C1N/C(=C/c2ccc(N3CCCC3)cc2)C(=O)N1c1ccccc1,34*,41*,i,9,16,49*,63*,3,-20,-7
CCN1C(=O)/C(=C/C=C2/Sc3ccccc3N2CCO)SC1=S,40*,52*,i,30,36*,33*,45*,26,18,12
O=C(NCCN1CCCC1)C1CCC(=O)N(CCCN2CCOCC2)C1 (stereo not drawn),3,2,i,2,-3,nt,nt,nt,nt,nt
Cc1ccc(-c2ccc(/C=C3\SC(N4CCOCC4)=NC3=O)o2)cc1,48*,60*,?,12,51*,52*,62*,48*,4,34
COc1cc(/C=C2/SC(=S)N(c3c(C)n(C)n(-c4ccccc4)c3=O)C2=O)ccc1O,29*,100*,i,31,25,29*,42*,63*,-10,43*
O=C1N/C(=C/c2ccc(N3CCOCC3)o2)C(=O)N1c1ccccc1,70*,59*,?,-1,112,150*,148*,166*,20,166*
Cc1ccc(S(=O)(=O)N2[C@H](CC(=O)Oc3ccccc3)OC[C@@H]2C(C)C)cc1,nt,nt,i,-4,2,nt,nt,nt,nt,nt
CCOC(=O)c1c(CC(C)C)csc1/N=C/C1C(=O)CC(C)(C)CC1=O,61*,48*,i,36*,-3,12,15,8,10,-9
COc1cc(/C=C2\SC(=S)N(NS(=O)(=O)c3ccccc3)C2=O)ccc1O,31*,78*,i,31,30,34*,42*,50*,39,52*
O=[N+]([O-])c1ccc(NN=Cc2ccc(O)cc2)nc1,nt,-22,i,5,2,nt,nt,nt,nt,nt
CN1C(=O)/C(=C/c2coc3ccc(O)cc3c2=O)SC1=S,24,24,i,9,16,nt,nt,nt,nt,nt
Cn1cnc(S(=O)(=O)N2CCCCC2c2cc(C(=O)Nc3ccc(F)c(Cl)c3)no2)c1 (stereo not drawn),nt,-4,i,2,-1,nt,nt,nt,nt,nt
CC(=O)N/C(=C\c1ccccc1)C(=O)OC(C)C(=O)Nc1ccccc1F (stereo not drawn),nt,-1,i,-2,3,nt,nt,nt,nt,nt
N#Cc1cccc(C=C(C(=O)c2ccccc2)c2ccccc2)c1,nt,nt,i,-2,-1,nt,nt,nt,nt,nt
CCC1CC(C(=O)Nc2ccccc2)C(=O)O1 (stereo not drawn),-2,0,i,4,-2,nt,nt,nt,nt,nt
CCOc1ccc(CN2CCNC(=O)C2CC(=O)NCc2csc(C(C)C)n2)cc1 (stereo not drawn),nt,-3,?,2,3,nt,nt,nt,nt,nt
N#CC1=C(N)Oc2cc(N)ccc2C1c1ccc(F)cc1 (stereo not drawn),1,9,i,4,0,nt,nt,nt,nt,nt
CN(C)c1ccc(/C=C(/NC(=O)c2ccccc2)C(=O)N2CCCC2)cc1,60*,64*,i,38*,5,35*,44*,0,29,-4

# From PubChem BioAssay
